# Sampled rows, rich in hits. Any-hit rate of the full collection: about 2.1%.
# PGC1a acetyl inh: inhibitors of PGC1a acetylation signal, primary screen, cell-based, U2OS, AlphaScreen, inhibitor mode; AlphaScreen anti-acetyl-lysine; with virally co-expressed GCN5 acetyltransferase; AID 651687, 2012; 350,000 tested, 0.17% active; inhibition, % at 15.6 µM;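 active = every replicate shows inhibition of at least 40%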
# EWS-Fli inh: EWS/Fli-driven NR0B1 reporter inhibitors, primary screen, A673 cells, NR0B1 luciferase, luminescence, MLPCN library | viability-normalised | AID 651661, 2012 | inhibition, % at 12.6 µM | 350,000 tested, 0.67% active;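 active = mean inhibition of at least 50% after viability correction, with every replicate also passing that limit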;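 note: firefly luciferase signal divided by Alamar Blue viability fluorescence both relative to DMSO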
# PAX8 inh HTS: inhibitors of PAX8-driven TPO luciferase reporter, primary screen, RMG-I cells, single concentration; 360,000 tested, 1.2% active; SteadyGlo, 24 h; inhibition, % at 12.6 µM;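 active = mean replicate inhibition at least 60% with every replicate also reaching 60%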;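 note: luciferase light reporting Pax8 driven TPO promoter activity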
# AF4-AF9 inh: inhibitors of AF4 peptide binding to AF9, primary screen, biochemical, AlphaScreen, biotin-AF4 peptide, FLAG-AF9, single point; inhibition, % at 10 µM; 350,000 tested, 0.47% active; Protein AF-9 (Homo sapiens), P42568;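 active = every replicate reaching a set inhibition limit, whatever the replicate mean, cut at about 25% in these data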
# Target sequence (P42568 whole entry, looked up): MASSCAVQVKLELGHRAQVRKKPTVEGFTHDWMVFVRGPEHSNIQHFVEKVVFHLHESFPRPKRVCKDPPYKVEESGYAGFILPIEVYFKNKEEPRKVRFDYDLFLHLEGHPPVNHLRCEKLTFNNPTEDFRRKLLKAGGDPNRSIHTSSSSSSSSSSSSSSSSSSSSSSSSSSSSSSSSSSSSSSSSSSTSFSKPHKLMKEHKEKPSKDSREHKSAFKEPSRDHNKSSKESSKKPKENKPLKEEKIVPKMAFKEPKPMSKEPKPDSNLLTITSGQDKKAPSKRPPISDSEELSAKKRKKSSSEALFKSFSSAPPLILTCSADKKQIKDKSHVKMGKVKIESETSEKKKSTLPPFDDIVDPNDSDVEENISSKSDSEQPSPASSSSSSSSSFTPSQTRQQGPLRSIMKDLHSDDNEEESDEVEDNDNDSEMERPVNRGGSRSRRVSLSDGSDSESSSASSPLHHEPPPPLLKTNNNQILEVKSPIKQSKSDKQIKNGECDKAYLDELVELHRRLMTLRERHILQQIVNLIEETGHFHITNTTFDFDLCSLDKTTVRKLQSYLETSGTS
# Xi reactivation: activators of inactive X chromosome reactivation, primary screen, imaging, XiGFP fibroblasts, GFP high-content imaging, set 2. XiGFP mouse fibroblasts, % GFP-positive cells imaging, 3 d; cells co-treated with 5-aza-dC sensitizer; scaled so ellipticine positive control = 100%. activation, % at 7.58 µM. 360,000 tested, 0.055% active. AID 743238, 2013;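 active = mean normalized replicate activation at least 10% and every replicate at or above 10%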
#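 Schedule: 3 d treatment, 15 min room-temperature fixation; system: 68-5-11 XiGFP fibroblast line; buffer or medium: DMEM plus 5-aza-dC sensitizer; control set: ellipticine 6 µM positive control; compound: one concentration, pinned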
# INS-1E GSIS act: GLuc luminescence reporter in INS-1E cells, primary screen for activators of glucose-dependent secretion of insulin | INS-1E GLuc reporter insulin secretion, 2-3 h | activation, % at 16.6 µM | 370,000 tested, 0.61% active | AID 743287, 2014;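 active = lowest replicate activation of at least 40%, so every replicate reaches that level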
# A number is an active result; - = inactive; ? = inconclusive; . = not tested or not shown.
SMILES,PGC1a acetyl inh,EWS-Fli inh,PAX8 inh HTS,AF4-AF9 inh,Xi reactivation,INS-1E GSIS act
COc1ccc(C(=O)CCS(=O)(=O)c2ccc(F)cc2)cc1OC,.,-,?,-,-,60
Cc1ccc(-c2cn3nc(-c4ccccc4)c(-c4ccccc4)nc3n2)cc1,-,-,-,-,78,-
N#C/C(=C/c1ccc(-c2ccc(S(N)(=O)=O)cc2)o1)C(=O)Nc1ccccc1,-,.,-,.,-,116
CC(C)CCNCC(O)CON=C1c2ccccc2-c2ccccc21 (centres undefined),.,-,-,27,-,-
COc1ccc2nc(C)cc(N/N=C/c3ccccc3)c2c1,-,.,.,.,.,.
CC(C)(C)c1ccccc1OCC(O)CN1CCN(c2ccccn2)CC1 (centres undefined),-,-,-,-,-,63
Cc1cc(C(=O)CN2C(=O)C(=O)N(Cc3ccco3)C2=O)c(C)n1CCc1ccccc1,-,53.9,-,-,-,-
CO[C@H]1CN(C)C(=O)c2ccc(NC(C)=O)cc2OC[C@H](C)N(C(=O)C2CC2)C[C@@H]1C,-,.,.,-,-,-
Cn1c(=O)oc2cc(S(=O)(=O)N3CCCc4ccccc43)ccc21,-,58.5,-,-,-,.
C/C1=C\CCC2C(/C=C(\C)CC1)OC(=O)C2CN1CCCCC1 (centres undefined),-,-,68.0,-,-,-
CCOc1ccc(N(CC(=O)Nc2ccccc2C)S(=O)(=O)c2c(C)noc2C)cc1,-,58,-,-,-,-
Oc1ccc(/C=N/N=C/c2ccc(O)c(O)c2)cc1O,-,-,-,-,-,-
O=C(c1ccncc1)N1CC(=O)N2[C@H](CO)[C@@H](c3ccc(/C=C/c4ccccc4)cc3)[C@H]2C1,-,-,-,-,-,-
COc1ccc(-c2ccc(=O)n(CC(=O)NC3CCc4ccccc43)n2)cc1OC (centres undefined),.,-,-,-,-,47
CO[C@@H]1CN(C)C(=O)c2ccc(NC(=O)C3CCOCC3)cc2OC[C@@H](C)N(S(=O)(=O)c2ccc(C)cc2)C[C@H]1C,-,-,-,-,-,-
O=C(C[C@H]1CC[C@@H]2[C@H](COC[C@@H](O)CN2S(=O)(=O)c2cccc(Cl)c2)O1)Nc1ccc(-c2ccccc2)cc1,-,-,106,-,-,-
COc1ccc2c3c([nH]c2c1)[C@H](CO)N(C(=O)Nc1cccc(F)c1)CC31CN(S(=O)(=O)c2cccc(C)c2)C1,.,-,.,-,-,-
O=C(C[C@H]1CC[C@@H]2[C@H](COC[C@H](O)CN2S(=O)(=O)c2ccccc2)O1)Nc1ccc(-c2ccccc2)cc1,-,-,63,-,-,-
C[C@H]1CN([C@@H](C)CO)C(=O)Cc2cc(N(C)C)ccc2O[C@H]1CN(C)Cc1ccccc1,-,-,-,-,-,-
CC(C)CC#Cc1ccc2c(c1)O[C@H](CN(C)C(=O)Nc1ccccc1)[C@H](C)CN([C@H](C)CO)S2(=O)=O,-,-,.,-,-,-
C=CCn1c(C)cc(C2=NNC(=NC(C)(C)C)SC2)c1C,.,60,-,-,-,-
O=C(Cn1c(=O)oc2cc(S(=O)(=O)NCc3ccccc3)ccc21)N1CCCC1,-,-,-,29.5,.,-
COc1ccc2c3c(n(C)c2c1)[C@H](CO)N(Cc1ccccc1)CC31CN(C)C1,-,-,.,-,-,-
CC(=O)c1c(O)c2cccc3c2n(c1=O)CCC3,-,-,-,-,-,40.2
Cc1ccc(Nc2ncnc3sccc23)c(C)c1,.,-,-,-,-,42.1
SMILES,PGC1a acetyl inh,EWS-Fli inh,PAX8 inh HTS,AF4-AF9 inh,Xi reactivation,INS-1E GSIS act
CCS(=O)(=O)N[C@H]1C=C[C@@H](CC(=O)NCc2ccc(F)cc2)O[C@H]1CO,-,-,-,-,.,.
CCc1cc2c(nc1CC)CCCN2S(=O)(=O)c1ccc(F)cc1,.,-,-,-,-,-
Cn1c(=N)n(CC(=O)c2ccc(F)cc2)c2ccccc21,-,78,-,-,-,-
C[C@@H]1CCCCO[C@H](CN(C)C(=O)CCCN(C)C)[C@@H](C)CN([C@@H](C)CO)C(=O)c2cc(NC(=O)NC3CCCCC3)ccc2O1,-,-,-,-,-,-
CCc1nc2ccc(C(=O)NCCNC(C)=O)cn2c1N(CC)CCOC,-,-,-,46,-,-
O=C(Nc1ccc(F)cc1)N[C@H]1CC[C@@H](CCNC(=O)c2ccccc2F)O[C@@H]1CO,-,-,.,-,-,-
CCN(CC)C1=CC2=CC(=C(C#N)C#N)CCC2CC1 (centres undefined),.,-,-,-,82,-
CCN=C1S/C(=C\c2cc(Br)c(O)c(OC)c2)C(=O)N1CC,.,-,-,-,-,53
CC(=O)N(C)C[C@H]1Oc2c(NC(=O)NC(C)C)cccc2C(=O)N(C)C[C@@H]1C,.,.,.,.,-,-
CC1Cc2cc(S(=O)(=O)N3CCC(C(=O)N(C)Cc4ccco4)CC3)ccc2N1C(=O)C1CCC1 (centres undefined),-,.,61.0,-,-,-
C#CCN(C[C@@H]1[C@@H](OC(=O)NCc2ccccc2F)[C@@H](OC(=O)NCc2ccccc2F)Cn2c(=O)n(CCCCCC)c(=O)n21)S(=O)(=O)c1ccc(C)cc1,-,-,-,-,-,-
C[C@@H]1CCCCO[C@H](CN(C)Cc2ccc(C(F)(F)F)cc2)[C@H](C)CN([C@H](C)CO)C(=O)c2cc(NS(=O)(=O)c3ccc(Cl)cc3)ccc2O1,-,-,99,-,-,-
COc1cccc(NC(=O)Nc2ccc3c(c2)OC[C@H](C)NC[C@@H](C)[C@@H](OC)CN(C)C3=O)c1,-,-,.,-,-,-
CCOC(=O)c1[nH]c2ccc(OC)cc2c1NC(=O)/C=C/c1ccc2c(c1)OCO2,.,.,-,.,-,65.6
COc1cc(C2C3=C(COC3=O)Oc3cc4c(cc32)OCO4)cc(OC)c1OC(C)=O (centres undefined),-,55,80,-,-,-
CCCNC(=O)Nc1ccc2c(c1)OC[C@H](C)N(Cc1ccc(-c3ccccn3)cc1)C[C@@H](C)[C@@H](OC)CN(C)C2=O,-,-,100,-,-,-
COc1ccc2c3c([nH]c2c1)[C@@H](CO)N(S(C)(=O)=O)CC31CN(C(=O)Nc2ccccc2)C1,-,-,-,-,-,-
COc1ccc2c3c([nH]c2c1)[C@H](CO)N(C(C)=O)CC31CN(Cc2ccccc2Cl)C1,-,-,-,26,-,-
COc1ccc(CC(=O)NCc2ccc(-n3cccc3)cc2)cc1OC,-,60,-,-,-,-
COc1cccc(NC(=O)C[C@H]2CC[C@H]3[C@H](COc4ccc(NC(=O)C5CCCC5)cc4C(=O)N3C)O2)c1,.,.,.,.,-,-
COc1ccc(CCN=C(N)NS(=O)(=O)c2ccc(C)c(C)c2)cc1OC,-,-,.,-,-,91
Cc1nn(-c2ccccc2)c(N)c1N=Nc1ccc(Cl)cc1,-,-,-,-,-,-
CCN1CCN(CCCNC(=O)c2ccc(/C=C3/Sc4ccccc4N(Cc4ccccc4F)C3=O)cc2)CC1,-,-,-,-,-,100
